Results on nine compounds are retold here after publication PMC4486263 (Journal of biomolecular screening, 2014).

In one assay the target is T1, Six1-Eya2 interaction (Homo sapiens, UniProt O00167+Q15475).
T1 sequence (Q15475 1-284): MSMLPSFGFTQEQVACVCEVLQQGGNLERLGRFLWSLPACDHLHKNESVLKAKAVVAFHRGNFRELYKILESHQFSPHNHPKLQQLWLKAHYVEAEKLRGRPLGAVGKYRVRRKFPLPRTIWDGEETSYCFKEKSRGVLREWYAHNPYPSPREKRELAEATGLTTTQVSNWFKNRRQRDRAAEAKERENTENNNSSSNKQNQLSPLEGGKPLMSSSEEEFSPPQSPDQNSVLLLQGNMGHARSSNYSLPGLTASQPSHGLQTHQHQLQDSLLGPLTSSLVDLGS
T1 sequence (O00167 1-538): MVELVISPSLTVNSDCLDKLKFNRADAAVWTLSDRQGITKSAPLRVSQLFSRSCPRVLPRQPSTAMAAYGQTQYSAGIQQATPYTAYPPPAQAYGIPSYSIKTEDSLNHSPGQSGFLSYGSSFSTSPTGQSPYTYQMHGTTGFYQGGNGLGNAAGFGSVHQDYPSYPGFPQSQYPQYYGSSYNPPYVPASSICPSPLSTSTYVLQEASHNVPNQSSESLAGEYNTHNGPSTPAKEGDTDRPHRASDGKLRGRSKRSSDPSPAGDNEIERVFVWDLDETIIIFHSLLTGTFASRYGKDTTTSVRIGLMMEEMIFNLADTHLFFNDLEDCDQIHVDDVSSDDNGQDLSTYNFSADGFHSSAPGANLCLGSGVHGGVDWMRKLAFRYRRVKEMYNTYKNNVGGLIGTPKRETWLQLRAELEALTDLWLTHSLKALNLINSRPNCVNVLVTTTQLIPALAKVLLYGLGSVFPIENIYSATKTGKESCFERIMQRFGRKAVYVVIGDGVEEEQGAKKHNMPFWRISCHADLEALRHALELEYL
Put plainly: Counterscreen AlphaScreen assay, Six1-Eya2. The assay is classed as binding. Conditions: 20 nM to 50 μM. In outline:
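Counterscreen AlphaScreen with 200 nM 6xHis-Eya2 and GST-Six1 in 50 mM Tris pH 8.0, 250 mM NaCl, 0.05% BSA, 0.02% Tween-20. Test compound was added at 20 nM to 50 μM. Glutathione donor and Ni-chelate acceptor beads were added from a 25 ng/μL (each) bead solution. Incubated 2 h at 25 °C, then read in AlphaScreen mode.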
A general note: A counterscreen serves to expose hits that act by an unwanted route or on another target.

The next assay deals with lactate dehydrogenase. The experiment in a line: Lactate dehydrogenase enzymatic assay. The assay is classed as biochemical. In outline:
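Lactate dehydrogenase at 5 nM in PBS with 100 μM NADH. Incubated with 5 μM pyruvate or varying test compound concentrations for 1 min at 30 °C. NADH consumption monitored spectrophotometrically at 340 nm; activity as nmol/min/mg protein.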

The target in assay [1] is CtBP1-E1A peptide interaction (Homo sapiens, UniProt Q13363). Put plainly: Fluorescence polarization assay with FITC-labeled E1A 14-mer peptide. The assay is classed as binding. Conditions: for disruption of the CtBP1-peptide interaction (in words): up to 100 μM. In general terms: Fluorescence polarisation rises when a labelled molecule tumbles more slowly, as on binding a larger partner.

Assay [2] addresses T2, CtBP1-E1A interaction (Homo sapiens, UniProt Q13363). Put plainly: CtBP1-E1A AlphaScreen assay. Format: binding. Conditions: for disruption of the CtBP1-E1A interaction (in words): up to 100 μM. (In general: In Alpha technology, singlet oxygen from a donor bead excites a nearby acceptor bead.)
Assay [3] deals with CtBP1-mediated repression of the E-cadherin promoter. Put plainly: E-cadherin promoter luciferase reporter assay in H1299 cells. The assay is classed as cell-based. The settings on record: 18 hrs, normalized to Renilla. In outline: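 H1299 cells were seeded at 2000 cells/well and adhered overnight. FuGENE 6 transfection used 30 ng/well pGL3-E-cadherin promoter plus 10 ng/well Renilla luciferase. After 10 h, cells were treated with varying test compound concentrations for a further 18 h. Passive lysis, then dual-luciferase measurement with Firefly normalised to Renilla.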

Assay [4] relates to MEF3 promoter (SIX1 transcriptional complex). Put plainly: MEF3 promoter luciferase reporter assay in H1299 cells. The assay is classed as cell-based. Conditions: 18 hrs, normalized to Renilla. The procedure, abridged:
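H1299 cells were seeded at 2000 cells/well and adhered overnight. FuGENE 6 transfection used 60 ng/well pGL3-MEF3 promoter, 40 ng/well Six1, 30 ng/well Eya2 and 14 ng/well Renilla luciferase. After 10 h, cells were treated with varying test compound concentrations for 18 h. Dual-luciferase read-out after passive lysis, with Firefly normalised to Renilla.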

The next assay concerns the target CtBP1 (Homo sapiens, UniProt Q13363). Put plainly: CtBP1 enzymatic assay. The assay is classed as biochemical. The settings on record: NADH oxidation, 340 nm. The procedure, abridged:
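E. coli-expressed His-CtBP1 (2 μM) in PBS with NADH. Test compound was added at increasing concentrations in 100 μL reactions after a 2 min incubation at 30 °C. Substrate reduction followed as NADH disappearance at 340 nm by spectrophotometer. Activity expressed as nmol NADH/min/mg protein.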

The target in assay [5] is T2, CtBP1-E1A interaction. The experiment in a line: Competitive ELISA. The settings on record: read-out: IC50, disruption of the CtBP1-E1A interaction. Format: binding. The procedure, abridged:
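Plates coated with His-tagged CtBP1 (E. coli-expressed, Ni-affinity then size-exclusion purified) in 50 mM Tris pH 8.0, 250 mM NaCl, 1 h at 25 °C. Blocked 1 h with 1% BSA/0.05% Tween-20 in 50 mM Tris pH 8.0, 250 mM NaCl, 1 mM TCEP. GST-Ad5 E1A was added with increasing test compound concentrations in triplicate for 1 h at 25 °C. Detection used rabbit anti-GST (1:1500), then goat anti-rabbit (1:2500), 1 h each, and ABTS absorbance.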

The test system of the next assay is NCI 60 tumor-cell panel. The settings on record: ref http://dtp.nci.nih.gov/; cited from earlier work.

Entries after “also recorded” stand apart in the source; their conditions may differ.

On to `O=C1c2ccccc2C(=O)c2c(NCCc3ccc(O)cc3)ccc(NCCc3ccc(O)cc3)c21` [JFD00244], for which, at Six1-Eya2 interaction, the “inhibition of the Six1-Eya2 interaction” value is listed as “efficiently inhibited”.
As for `CC(=O)C(=O)O` [pyruvate], the “LDH activity with substrate” value with lactate dehydrogenase was 9680 ± 558 nmol/min/mg protein.
On to `O=C1O/C(=C/Br)CCC1c1cccc2ccccc12` (centres unmarked) [bromoenol lactone], for which, on Six1-Eya2 interaction, the “inhibition of the Six1-Eya2 interaction” value was “efficiently inhibited”.
On to `CCCn1c(=O)c2[nH]c(C3CCCC3)nc2n(CCCOC(=O)c2ccc(S(=O)(=O)F)cc2)c1=O` [FSCPX], for which the “inhibition of the Six1-Eya2 interaction” value against Six1-Eya2 interaction is recorded as “did not inhibit”. In addition, the “disruption of the CtBP1-peptide interaction (in words)” value in assay [1] was “inactive; also recorded: unable to disrupt”.
In the case of `CCCCc1ccc(C(=O)O)nc1` [fusaric acid], the “inhibition of the Six1-Eya2 interaction” value on Six1-Eya2 interaction is on record as “did not inhibit”. For the same compound, the “disruption of the CtBP1-peptide interaction (in words)” value in assay [1] was “inactive; also recorded: unable to disrupt”.
Take `CSCCC(=O)C(=O)O` [MTOB, 4-methylthio-2-oxobutanoic acid]: the “disruption of the CtBP1-peptide interaction (in words)” value in assay [1] is given as “ineffective at disrupting the interaction; also recorded: unable to inhibit”. Besides, the “disruption of the CtBP1-E1A interaction (in words)” value at CtBP1-E1A interaction [2] is “ineffective at disrupting the interaction; also recorded: unable to inhibit; also recorded: unable to affect the protein interaction”.
Take `O.c1cnc2c(c1)ccc1cccnc12` [10-phenanthroline monohydrate]: the “inhibition of the Six1-Eya2 interaction” value against Six1-Eya2 interaction is on record as “efficiently inhibited”.
On the same count and under the same terms, for `Nc1c(S(=O)(=O)O)cc(Nc2ccc(Nc3nc(Cl)nc(Nc4cccc(S(=O)(=O)O)c4)n3)c(S(=O)(=O)O)c2)c2c1C(=O)c1ccccc1C2=O` [reactive blue 2] the value was “efficiently inhibited”.
A word on the IC50: it is the point on the concentration scale where inhibition reaches its midpoint. In the case of `O=C1C(SCCO)=C(SCCO)C(=O)c2ccccc21` [NSC95397], the “luciferase activity, E-cadherin promoter” value in [3] is recorded as “able to disrupt CtBP-mediated transcriptional repression; also recorded: increased with increasing concentrations; also recorded: can reverse CtBP-mediated transcriptional repression”. For the same compound, in [4], the “luciferase activity, MEF3 promoter” value is recorded as “unaltered; also recorded: has no effect”. Also, the “maximal activity as CtBP1 substrate” value on CtBP1 is on record as 28.5 ± 4.9 nmol/min/mg protein. The “inhibition of LDH (pyruvate reduction)” value in the assay with lactate dehydrogenase (5 μM pyruvate, up to 100 μM compound) is “did not significantly inhibit; also recorded: unable to detect any inhibition; also recorded: unable to inhibit”. Moreover, the “substrate of LDH (NADH consumption without pyruvate)” value in the assay on lactate dehydrogenase (increasing concentrations, no pyruvate) is recorded as “nor did it exhibit significant consumption of NADH; also recorded: did not detect a significant loss in NADH levels”. Besides, the IC50 was determined as 10 ± 1.3 µM at CtBP1-E1A interaction [5]; 0.61 ± 0.12 µM in [1] (read-out: IC50, CtBP1-E1A peptide interaction, 3 μM CtBP1, 5 nM FITC-E1A peptide); 2.9 µM at CtBP1-E1A interaction [2] (read-out: IC50, inhibition of the CtBP1-E1A interaction). Besides, at Six1-Eya2 interaction, the “inhibition of the Six1-Eya2 interaction” value is on record as “did not inhibit; also recorded: does not inhibit; also recorded: did not detect a loss of AlphaScreen signal”. Moreover, in the assay on NCI 60 tumor-cell panel, the “average GI50s over all cell lines” value was 1.04 µM. Besides, the “disruption of the CtBP1-peptide interaction (in words)” value in [1] was “able to disrupt the interaction; also recorded: efficiently inhibits”. Further, on CtBP1-E1A interaction [2], the “disruption of the CtBP1-E1A interaction (in words)” value is given as “able to disrupt the interaction; also recorded: efficiently inhibits”.
